How the values were obtained:
hERG = hERG (Homo sapiens, UniProt Q12809); assay: hERG channel currents in inside-out patches; type: cell-based; settings: inside-out patches; result in words
TRAAK = molecular target: T1, TRAAK (Homo sapiens, UniProt Q9NYG8); assay: Extended screening of K2P channels with BL-1249: TRAAK; type: cell-based; settings: result in words
T1 sequence (Q9NYG8 1-393): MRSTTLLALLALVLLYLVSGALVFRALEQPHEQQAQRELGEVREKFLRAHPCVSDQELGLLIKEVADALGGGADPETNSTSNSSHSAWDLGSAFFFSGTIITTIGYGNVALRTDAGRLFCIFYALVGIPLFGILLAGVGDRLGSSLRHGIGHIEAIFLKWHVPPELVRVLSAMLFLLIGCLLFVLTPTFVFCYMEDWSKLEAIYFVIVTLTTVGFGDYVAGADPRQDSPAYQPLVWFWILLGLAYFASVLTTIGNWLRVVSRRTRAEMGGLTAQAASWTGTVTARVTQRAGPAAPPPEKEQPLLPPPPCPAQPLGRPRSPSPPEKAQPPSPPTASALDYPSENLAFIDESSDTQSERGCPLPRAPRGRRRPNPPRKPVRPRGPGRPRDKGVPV

TALK-2 = molecular target: T2, TALK-2 (Homo sapiens, UniProt Q96T54); assay: TALK-2 currents in inside-out patches; type: cell-based; settings: result in words
T2 sequence (Q96T54 1-332): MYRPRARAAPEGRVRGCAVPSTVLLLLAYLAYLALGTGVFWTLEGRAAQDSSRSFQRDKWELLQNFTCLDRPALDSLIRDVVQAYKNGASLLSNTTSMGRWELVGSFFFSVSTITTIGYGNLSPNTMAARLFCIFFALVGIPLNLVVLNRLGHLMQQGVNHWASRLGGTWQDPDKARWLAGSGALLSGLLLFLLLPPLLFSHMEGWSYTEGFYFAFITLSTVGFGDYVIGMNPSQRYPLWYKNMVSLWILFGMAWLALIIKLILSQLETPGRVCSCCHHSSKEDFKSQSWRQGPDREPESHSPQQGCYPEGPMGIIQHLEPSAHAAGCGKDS
Outline: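 TALK-2 currents were recorded in inside-out patches from Xenopus oocytes. Fold activation was measured with 50 μM test compound or 1 mM 2-APB, applied at several intracellular pH values.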

THIK-1 = molecular target: T3, THIK-1 (Homo sapiens, UniProt Q9HB14); assay: Extended screening of K2P channels with BL-1249: THIK-1; type: cell-based; settings: result in words
T3 sequence (Q9HB14 1-408): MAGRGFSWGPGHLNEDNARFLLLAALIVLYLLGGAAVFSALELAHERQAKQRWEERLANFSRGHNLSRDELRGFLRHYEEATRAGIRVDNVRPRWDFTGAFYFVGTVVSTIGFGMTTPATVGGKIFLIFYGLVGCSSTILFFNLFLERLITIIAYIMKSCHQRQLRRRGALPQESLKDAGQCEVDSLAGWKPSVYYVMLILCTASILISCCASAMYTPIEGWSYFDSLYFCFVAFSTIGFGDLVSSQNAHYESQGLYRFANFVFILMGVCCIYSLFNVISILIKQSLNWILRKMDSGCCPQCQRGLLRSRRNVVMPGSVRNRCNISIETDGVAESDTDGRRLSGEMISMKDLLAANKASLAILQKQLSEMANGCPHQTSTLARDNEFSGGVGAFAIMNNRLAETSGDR

Kv1.5 = Kv1.5 (Homo sapiens, UniProt P22460); assay: BL-1249 on helix bundle-crossing gated channel Kv1.5; type: cell-based; settings: result in words
Kir1.1 = molecular target: T4, Kir1.1 (Homo sapiens, UniProt P48048); assay: BL-1249 on helix bundle-crossing gated channel Kir1.1; type: cell-based; settings: result in words
T4 sequence (P48048 1-391): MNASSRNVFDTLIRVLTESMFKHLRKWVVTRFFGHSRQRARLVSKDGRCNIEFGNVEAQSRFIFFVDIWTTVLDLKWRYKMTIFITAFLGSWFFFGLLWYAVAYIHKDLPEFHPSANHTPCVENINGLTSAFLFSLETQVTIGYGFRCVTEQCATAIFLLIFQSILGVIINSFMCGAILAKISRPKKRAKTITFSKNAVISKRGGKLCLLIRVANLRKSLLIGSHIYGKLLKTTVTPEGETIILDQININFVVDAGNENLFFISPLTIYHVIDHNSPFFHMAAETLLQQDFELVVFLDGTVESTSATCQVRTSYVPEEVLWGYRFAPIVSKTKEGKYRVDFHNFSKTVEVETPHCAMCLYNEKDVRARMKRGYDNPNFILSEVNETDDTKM

TREK-2 = molecular target: T5, TREK-2 (Homo sapiens, UniProt P57789); assay: Single channel recordings of TREK-2 expressed in HEK293 cells; type: cell-based; settings: TREK-2 in HEK293 cells
T5 sequence (P57789 1-538): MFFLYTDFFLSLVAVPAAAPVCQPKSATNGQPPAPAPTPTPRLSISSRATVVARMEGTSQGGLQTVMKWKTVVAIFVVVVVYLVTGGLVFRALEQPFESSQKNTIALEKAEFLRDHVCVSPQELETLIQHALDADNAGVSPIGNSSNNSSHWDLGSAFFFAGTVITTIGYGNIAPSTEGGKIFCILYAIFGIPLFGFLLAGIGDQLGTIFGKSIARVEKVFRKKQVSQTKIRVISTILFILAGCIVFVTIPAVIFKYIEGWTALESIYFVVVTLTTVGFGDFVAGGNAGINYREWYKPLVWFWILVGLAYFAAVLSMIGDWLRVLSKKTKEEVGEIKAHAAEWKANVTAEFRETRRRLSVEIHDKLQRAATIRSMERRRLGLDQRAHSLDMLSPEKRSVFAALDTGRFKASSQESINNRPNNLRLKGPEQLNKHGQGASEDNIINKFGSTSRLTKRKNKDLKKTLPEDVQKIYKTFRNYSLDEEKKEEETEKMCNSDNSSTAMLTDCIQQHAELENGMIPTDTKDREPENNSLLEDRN

[1] = acidic tetrazole ring; no reference given; cited from earlier work

Kv1.5, sequence (P22460 whole entry): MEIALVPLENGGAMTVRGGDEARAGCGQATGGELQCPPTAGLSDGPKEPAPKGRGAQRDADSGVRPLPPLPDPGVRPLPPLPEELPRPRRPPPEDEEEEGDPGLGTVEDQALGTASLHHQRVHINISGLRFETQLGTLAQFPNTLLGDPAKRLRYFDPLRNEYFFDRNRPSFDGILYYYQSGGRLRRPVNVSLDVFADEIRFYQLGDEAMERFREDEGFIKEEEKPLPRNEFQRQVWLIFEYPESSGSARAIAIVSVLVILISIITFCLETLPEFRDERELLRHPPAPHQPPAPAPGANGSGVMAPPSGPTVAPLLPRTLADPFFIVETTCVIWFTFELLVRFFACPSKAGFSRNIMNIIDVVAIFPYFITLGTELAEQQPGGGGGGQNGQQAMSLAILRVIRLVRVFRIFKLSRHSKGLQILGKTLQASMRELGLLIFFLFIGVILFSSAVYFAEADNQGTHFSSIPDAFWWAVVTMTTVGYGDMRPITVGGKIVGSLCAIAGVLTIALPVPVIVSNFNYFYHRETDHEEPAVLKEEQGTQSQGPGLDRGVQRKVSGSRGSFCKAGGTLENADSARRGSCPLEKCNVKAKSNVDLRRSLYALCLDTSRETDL
hERG, sequence (Q12809 whole entry): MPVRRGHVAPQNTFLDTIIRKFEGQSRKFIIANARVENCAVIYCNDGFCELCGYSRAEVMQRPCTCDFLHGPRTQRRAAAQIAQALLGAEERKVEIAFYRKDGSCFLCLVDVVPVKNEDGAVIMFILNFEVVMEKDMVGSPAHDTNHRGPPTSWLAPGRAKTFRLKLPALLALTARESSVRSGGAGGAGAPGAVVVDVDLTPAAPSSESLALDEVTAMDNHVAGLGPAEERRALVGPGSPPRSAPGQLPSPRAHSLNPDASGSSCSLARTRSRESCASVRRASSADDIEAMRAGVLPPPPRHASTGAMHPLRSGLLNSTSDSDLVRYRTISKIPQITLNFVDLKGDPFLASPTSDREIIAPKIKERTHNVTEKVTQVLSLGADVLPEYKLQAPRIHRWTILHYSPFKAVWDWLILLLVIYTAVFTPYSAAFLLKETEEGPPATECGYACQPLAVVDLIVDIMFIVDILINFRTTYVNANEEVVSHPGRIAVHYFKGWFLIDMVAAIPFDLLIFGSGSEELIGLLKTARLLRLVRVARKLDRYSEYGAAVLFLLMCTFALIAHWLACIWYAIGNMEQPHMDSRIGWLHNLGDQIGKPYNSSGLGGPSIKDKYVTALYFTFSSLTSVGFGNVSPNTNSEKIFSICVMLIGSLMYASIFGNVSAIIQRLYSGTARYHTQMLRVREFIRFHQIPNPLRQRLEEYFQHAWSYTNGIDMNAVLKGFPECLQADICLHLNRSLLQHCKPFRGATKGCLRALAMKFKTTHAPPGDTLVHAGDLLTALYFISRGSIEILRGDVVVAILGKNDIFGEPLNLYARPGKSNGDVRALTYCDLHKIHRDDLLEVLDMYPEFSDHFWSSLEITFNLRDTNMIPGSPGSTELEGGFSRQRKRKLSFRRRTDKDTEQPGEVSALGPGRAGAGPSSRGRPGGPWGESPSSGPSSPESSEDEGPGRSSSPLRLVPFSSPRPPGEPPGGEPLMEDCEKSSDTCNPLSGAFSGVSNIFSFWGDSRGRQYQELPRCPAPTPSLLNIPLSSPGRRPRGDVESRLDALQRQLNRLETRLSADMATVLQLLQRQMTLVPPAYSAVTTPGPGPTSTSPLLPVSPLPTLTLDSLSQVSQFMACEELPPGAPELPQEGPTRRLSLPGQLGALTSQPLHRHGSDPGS

**Q.** Which “opening / activation of hERG channels” value (hERG) does the source give for `c1ccc(-c2nn[nH]n2)c(Nc2cccc3c2CCCC3)c1` [BL-1249] here?
**A.** equal efficiency in opening

**Q.** What about the “activation of TRAAK” value (TRAAK) of the same molecule?
**A.** potent activation

**Q.** What about the “activation of TALK-2” value (TALK-2; extended screening) of the same molecule?
**A.** potent activation

**Q.** And the “pH dependence of TALK-2 activation” value (TALK-2; lowering pHi to 5, 50 μM BL-1249 or 1 mM 2-APB)?
**A.** potency dropped strongly

**Q.** And the “activation of THIK-1” value (THIK-1)?
**A.** potent activation

**Q.** And the “activation of Kv1.5” value (Kv1.5)?
**A.** not activated

**Q.** What about the “activation of Kir1.1” value (Kir1.1) of the same molecule?
**A.** not activated

**Q.** What about the “single channel amplitude, outward” value (TREK-2; +100 mV, with BL-1249 (basal 17.7 ± 1.3), n = 7) of the same molecule?
**A.** 21.7 ± 1.4 pA

**Q.** And the “single channel amplitude, inward” value (TREK-2; -100 mV, with BL-1249 (basal -29.3 ± 1.5), n = 7)?
**A.** -34.1 ± 1.9 pA

**Q.** What about the open probability (TREK-2; result in words) of the same molecule?
**A.** increase in open probability

**Q.** What about the pKa [1] of the same molecule?
**A.** around 5

— paper PMC6982535 (Science (New York, N.Y.), 2019)
